Reference: ChEMBL document CHEMBL4118106 (J Med Chem, 2018)
Where a SMILES comes first, the peptide text is derived from it. Bridges are numbered along the chain shown (N, C = ends). [ ]: non-standard residue; d: D form. R5 = C=CCCC[C@@](C)(N)C(=O)O; S5 = C=CCCC[C@](C)(N)C(=O)O; Nle = CCCC[C@H](N)C(=O)O

assay: Inhibition of EGFP-fused MERS-CoV spike protein mediated cell-cell fusion between viral protein expressing human 293T cells and human HuH7 target cells after 4 hrs by inverted fluorescence microscopic analysis; set-up: species or system Middle East respiratory syndrome-related coronavirus
Summary of the method: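 Huh-7 target cells expressing DPP4 were seeded at 5 × 10^4/well and kept at 37 °C for 5 h. Inhibitors were added, then 293T effector cells co-expressing S protein and EGFP (1 × 10^4/well); 293T/EGFP-only cells served as negative control. After 4 h coculture at 37 °C, fused and unfused cells were counted by fluorescence microscopy.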

Structure (SMILES)	EC50 [µM]
CSCC[C@H](NC(=O)[C@H](CCC(=O)O)NC(=O)[C@H](Cc1ccc(O)cc1)NC(=O)[C@@H](NC(=O)[C@H](CC(C)C)NC(=O)[C@H](CC(=O)O)NC(=O)[C@H](CC(C)C)NC(C)=O)[C@@H](C)O)C(=O)N[C@@H](CC(C)C)C(=O)N[C@@H](CO)C(=O)N[C@@H](CC(C)C)C(=O)N[C@@H](CCC(N)=O)C(=O)N[C@]1(C)CCC/C=C\CCC[C@](C)(C(=O)N[C@@H](CC(C)C)C(=O)N[C@@H](CC(N)=O)C(=O)N[C@@H](CCC(=O)O)C(=O)N[C@@H](CO)C(=O)N[C@@H](Cc2ccc(O)cc2)C(N)=O)NC(=O)[C@H](CCCCN)NC(=O)[C@H](C(C)C)NC(=O)[C@H](C(C)C)NC1=O (Ac-LDLTYEMLSLQ[R5]VVK[R5]LNESY-NH2; staple (Z) 12-16)	16.3
CCCC[C@H](NC(=O)[C@H](CCC(=O)O)NC(=O)[C@H](Cc1ccc(O)cc1)NC(=O)[C@@H](NC(=O)[C@H](CC(C)C)NC(=O)[C@H](CC(=O)O)NC(=O)[C@H](CC(C)C)NC(C)=O)[C@@H](C)O)C(=O)N[C@@H](CC(C)C)C(=O)N[C@@H](CO)C(=O)N[C@@H](CC(C)C)C(=O)N[C@@H](CCC(N)=O)C(=O)N[C@@]1(C)CCC/C=C\CCC[C@@](C)(C(=O)N[C@@H](CC(C)C)C(=O)N[C@@H](CC(N)=O)C(=O)N[C@@H](CCC(=O)O)C(=O)N[C@@H](CO)C(=O)N[C@@H](Cc2ccccc2)C(N)=O)NC(=O)[C@H](CCCCN)NC(=O)[C@H](C(C)C)NC(=O)[C@H](C(C)C)NC1=O (Ac-LDLTYE[Nle]LSLQ[S5]VVK[S5]LNESF-NH2; staple (Z) 12-16)	3.89
C=CCCC[C@](C)(NC(=O)[C@H](CCCCN)NC(=O)[C@@H](NC(=O)[C@@H](NC(=O)[C@](C)(CCCC=C)NC(=O)[C@H](CCC(N)=O)NC(=O)[C@H](CC(C)C)NC(=O)[C@H](CO)NC(=O)[C@H](CC(C)C)NC(=O)[C@H](CCSC)NC(=O)[C@H](CCC(=O)O)NC(=O)[C@H](Cc1ccc(O)cc1)NC(=O)[C@@H](NC(=O)[C@H](CC(C)C)NC(=O)[C@H](CC(=O)O)NC(=O)[C@H](CC(C)C)NC(C)=O)[C@@H](C)O)C(C)C)C(C)C)C(=O)N[C@@H](CC(C)C)C(=O)N[C@@H](CC(N)=O)C(=O)N[C@@H](CCC(=O)O)C(=O)N[C@@H](CO)C(=O)N[C@@H](Cc1ccc(O)cc1)C(N)=O (Ac-LDLTYEMLSLQ[S5]VVK[S5]LNESY-NH2)	20.6
C=CCCC[C@](C)(NC(=O)[C@H](CCC(=O)O)NC(=O)[C@H](CC(N)=O)NC(=O)[C@H](CC(C)C)NC(=O)[C@](C)(CCCC=C)NC(=O)[C@H](CCCCN)NC(=O)[C@@H](NC(=O)[C@@H](NC(=O)[C@H](CCC(N)=O)NC(=O)[C@H](CCC(N)=O)NC(=O)[C@H](CC(C)C)NC(=O)[C@H](CO)NC(=O)[C@H](CC(C)C)NC(=O)[C@H](CCSC)NC(=O)[C@H](CCC(=O)O)NC(=O)[C@H](Cc1ccc(O)cc1)NC(=O)[C@@H](NC(=O)[C@H](CC(C)C)NC(=O)[C@H](CC(=O)O)NC(=O)[C@H](CC(C)C)NC(C)=O)[C@@H](C)O)C(C)C)C(C)C)C(=O)N[C@@H](Cc1ccc(O)cc1)C(N)=O	3.55
C=CCCC[C@](C)(NC(=O)[C@H](Cc1ccc(O)cc1)NC(=O)[C@@H](NC(=O)[C@H](CC(C)C)NC(=O)[C@](C)(CCCC=C)NC(=O)[C@H](CC(C)C)NC(C)=O)[C@@H](C)O)C(=O)N[C@@H](CCSC)C(=O)N[C@@H](CC(C)C)C(=O)N[C@@H](CO)C(=O)N[C@@H](CC(C)C)C(=O)N[C@@H](CCC(N)=O)C(=O)N[C@@H](CCC(N)=O)C(=O)N[C@H](C(=O)N[C@H](C(=O)N[C@@H](CCCCN)C(=O)N[C@@H](C)C(=O)N[C@@H](CC(C)C)C(=O)N[C@@H](CC(N)=O)C(=O)N[C@@H](CCC(=O)O)C(=O)N[C@@H](CO)C(=O)N[C@@H](Cc1ccc(O)cc1)C(N)=O)C(C)C)C(C)C	10.9
CSCC[C@H](NC(=O)[C@H](CCC(=O)O)NC(=O)[C@H](Cc1ccc(O)cc1)NC(=O)[C@@H](NC(=O)[C@H](CC(C)C)NC(=O)[C@H](CC(=O)O)NC(=O)[C@H](CC(C)C)NC(C)=O)[C@@H](C)O)C(=O)N[C@@]1(C)CCC/C=C\CCC[C@@](C)(C(=O)N[C@H](C(=O)N[C@H](C(=O)N[C@@H](CCCCN)C(=O)N[C@@H](C)C(=O)N[C@@H](CC(C)C)C(=O)N[C@@H](CC(N)=O)C(=O)N[C@@H](CCC(=O)O)C(=O)N[C@@H](CO)C(=O)N[C@@H](Cc2ccc(O)cc2)C(N)=O)C(C)C)C(C)C)NC(=O)[C@H](CCC(N)=O)NC(=O)[C@H](CC(C)C)NC(=O)[C@H](CO)NC1=O (Ac-LDLTYEM[S5]SLQ[S5]VVKALNESY-NH2; staple (Z) 8-12)	10.7
CSCC[C@H](NC(=O)[C@]1(C)CCC/C=C\CCC[C@](C)(NC(=O)[C@H](CC(C)C)NC(C)=O)C(=O)N[C@@H](CC(C)C)C(=O)N[C@@H]([C@@H](C)O)C(=O)N[C@@H](Cc2ccc(O)cc2)C(=O)N1)C(=O)N[C@@H](CC(C)C)C(=O)N[C@@H](CO)C(=O)N[C@@H](CC(C)C)C(=O)N[C@@H](CCC(N)=O)C(=O)N[C@@H](CCC(N)=O)C(=O)N[C@H](C(=O)N[C@H](C(=O)N[C@@H](CCCCN)C(=O)N[C@@H](C)C(=O)N[C@@H](CC(C)C)C(=O)N[C@@H](CC(N)=O)C(=O)N[C@@H](CCC(=O)O)C(=O)N[C@@H](CO)C(=O)N[C@@H](Cc1ccc(O)cc1)C(N)=O)C(C)C)C(C)C	3.9
C=CCCC[C@](C)(NC(=O)[C@H](CC(C)C)NC(=O)[C@H](CCSC)NC(=O)[C@H](CCC(=O)O)NC(=O)[C@](C)(CCCC=C)NC(=O)[C@@H](NC(=O)[C@H](CC(C)C)NC(=O)[C@H](CC(=O)O)NC(=O)[C@H](CC(C)C)NC(C)=O)[C@@H](C)O)C(=O)N[C@@H](CC(C)C)C(=O)N[C@@H](CCC(N)=O)C(=O)N[C@@H](CCC(N)=O)C(=O)N[C@H](C(=O)N[C@H](C(=O)N[C@@H](CCCCN)C(=O)N[C@@H](C)C(=O)N[C@@H](CC(C)C)C(=O)N[C@@H](CC(N)=O)C(=O)N[C@@H](CCC(=O)O)C(=O)N[C@@H](CO)C(=O)N[C@@H](Cc1ccc(O)cc1)C(N)=O)C(C)C)C(C)C	8.21
CSCC[C@@H]1NC(=O)[C@H](CCC(=O)O)NC(=O)[C@@](C)(NC(=O)[C@@H](NC(=O)[C@H](CC(C)C)NC(=O)[C@H](CC(=O)O)NC(=O)[C@H](CC(C)C)NC(C)=O)[C@@H](C)O)CCC/C=C\CCC[C@@](C)(C(=O)N[C@@H](CC(C)C)C(=O)N[C@@H](CCC(N)=O)C(=O)N[C@@H](CCC(N)=O)C(=O)N[C@H](C(=O)N[C@H](C(=O)N[C@@H](CCCCN)C(=O)N[C@@H](C)C(=O)N[C@@H](CC(C)C)C(=O)N[C@@H](CC(N)=O)C(=O)N[C@@H](CCC(=O)O)C(=O)N[C@@H](CO)C(=O)N[C@@H](Cc2ccc(O)cc2)C(N)=O)C(C)C)C(C)C)NC(=O)[C@H](CC(C)C)NC1=O	7.14
C=CCCC[C@](C)(NC(=O)[C@H](CC(N)=O)NC(=O)[C@H](CC(C)C)NC(=O)[C@H](C)NC(=O)[C@](C)(CCCC=C)NC(=O)[C@@H](NC(=O)[C@@H](NC(=O)[C@H](CCC(N)=O)NC(=O)[C@H](CCC(N)=O)NC(=O)[C@H](CC(C)C)NC(=O)[C@H](CO)NC(=O)[C@H](CC(C)C)NC(=O)[C@H](CCSC)NC(=O)[C@H](CCC(=O)O)NC(=O)[C@H](Cc1ccc(O)cc1)NC(=O)[C@@H](NC(=O)[C@H](CC(C)C)NC(=O)[C@H](CC(=O)O)NC(=O)[C@H](CC(C)C)NC(C)=O)[C@@H](C)O)C(C)C)C(C)C)C(=O)N[C@@H](CO)C(=O)N[C@@H](Cc1ccc(O)cc1)C(N)=O	10.9
CSCC[C@H](NC(=O)[C@H](CCC(=O)O)NC(=O)[C@H](Cc1ccc(O)cc1)NC(=O)[C@@H](NC(=O)[C@H](CC(C)C)NC(=O)[C@H](CC(=O)O)NC(=O)[C@H](CC(C)C)NC(C)=O)[C@@H](C)O)C(=O)N[C@@H](CC(C)C)C(=O)N[C@@H](CO)C(=O)N[C@@H](CC(C)C)C(=O)N[C@@H](CCC(N)=O)C(=O)N[C@@H](CCC(N)=O)C(=O)N[C@H](C(=O)N[C@H](C(=O)N[C@@H](CCCCN)C(=O)N[C@@H](C)C(=O)N[C@@H](CC(C)C)C(=O)N[C@@H](CC(N)=O)C(=O)N[C@@H](CCC(=O)O)C(=O)N[C@@H](CO)C(=O)N[C@@H](Cc1ccc(O)cc1)C(N)=O)C(C)C)C(C)C	> 50
C=CCCC[C@](C)(NC(=O)[C@H](CCSC)NC(=O)[C@H](CCC(=O)O)NC(=O)[C@H](Cc1ccc(O)cc1)NC(=O)[C@@H](NC(=O)[C@H](CC(C)C)NC(=O)[C@H](CC(=O)O)NC(=O)[C@H](CC(C)C)NC(C)=O)[C@@H](C)O)C(=O)N[C@@H](CO)C(=O)N[C@@H](CC(C)C)C(=O)N[C@@H](CCC(N)=O)C(=O)N[C@@](C)(CCCC=C)C(=O)N[C@H](C(=O)N[C@H](C(=O)N[C@@H](CCCCN)C(=O)N[C@@H](C)C(=O)N[C@@H](CC(C)C)C(=O)N[C@@H](CC(N)=O)C(=O)N[C@@H](CCC(=O)O)C(=O)N[C@@H](CO)C(=O)N[C@@H](Cc1ccc(O)cc1)C(N)=O)C(C)C)C(C)C (Ac-LDLTYEM[S5]SLQ[S5]VVKALNESY-NH2)	4.49
CSCC[C@H](NC(=O)[C@H](CCC(=O)O)NC(=O)[C@H](Cc1ccc(O)cc1)NC(=O)[C@@H](NC(=O)[C@H](CC(C)C)NC(=O)[C@H](CC(=O)O)NC(=O)[C@H](CC(C)C)NC(C)=O)[C@@H](C)O)C(=O)N[C@@H](CC(C)C)C(=O)N[C@@H](CO)C(=O)N[C@@H](CC(C)C)C(=O)N[C@@H](CCC(N)=O)C(=O)N[C@@]1(C)CCC/C=C\CCC[C@@](C)(C(=O)N[C@@H](CC(C)C)C(=O)N[C@@H](CC(N)=O)C(=O)N[C@@H](CCC(=O)O)C(=O)N[C@@H](CO)C(=O)N[C@@H](Cc2ccccc2)C(N)=O)NC(=O)[C@H](CCCCN)NC(=O)[C@H](C(C)C)NC(=O)[C@H](C(C)C)NC1=O (Ac-LDLTYEMLSLQ[S5]VVK[S5]LNESF-NH2; staple (Z) 12-16)	2.16

assay: Binding affinity to NHR peptide HR1P in pH 7.2 phosphate buffer assessed as thermal unfolding transition at 50 uM after 30 mins by CD spectroscopic method
Summary of the method: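 Equimolar HR1P/peptide mixtures, 50 µM final in 50 mM PBS pH 7.2, were preincubated at 25 °C for 30 min. Thermal denaturation was followed by CD at 222 nm over a 10–90 °C gradient at 2 °C/min.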

Structure (SMILES)	Tm [°C]
CSCC[C@H](NC(=O)[C@H](CCC(=O)O)NC(=O)[C@H](Cc1ccc(O)cc1)NC(=O)[C@@H](NC(=O)[C@H](CC(C)C)NC(=O)[C@H](CC(=O)O)NC(=O)[C@H](CC(C)C)NC(C)=O)[C@@H](C)O)C(=O)N[C@@]1(C)CCC/C=C\CCC[C@@](C)(C(=O)N[C@H](C(=O)N[C@H](C(=O)N[C@@H](CCCCN)C(=O)N[C@@H](C)C(=O)N[C@@H](CC(C)C)C(=O)N[C@@H](CC(N)=O)C(=O)N[C@@H](CCC(=O)O)C(=O)N[C@@H](CO)C(=O)N[C@@H](Cc2ccc(O)cc2)C(N)=O)C(C)C)C(C)C)NC(=O)[C@H](CCC(N)=O)NC(=O)[C@H](CC(C)C)NC(=O)[C@H](CO)NC1=O (Ac-LDLTYEM[S5]SLQ[S5]VVKALNESY-NH2; staple (Z) 8-12)	56.6 to 66.6
CSCC[C@@H]1NC(=O)[C@H](CCC(=O)O)NC(=O)[C@@](C)(NC(=O)[C@@H](NC(=O)[C@H](CC(C)C)NC(=O)[C@H](CC(=O)O)NC(=O)[C@H](CC(C)C)NC(C)=O)[C@@H](C)O)CCC/C=C\CCC[C@@](C)(C(=O)N[C@@H](CC(C)C)C(=O)N[C@@H](CCC(N)=O)C(=O)N[C@@H](CCC(N)=O)C(=O)N[C@H](C(=O)N[C@H](C(=O)N[C@@H](CCCCN)C(=O)N[C@@H](C)C(=O)N[C@@H](CC(C)C)C(=O)N[C@@H](CC(N)=O)C(=O)N[C@@H](CCC(=O)O)C(=O)N[C@@H](CO)C(=O)N[C@@H](Cc2ccc(O)cc2)C(N)=O)C(C)C)C(C)C)NC(=O)[C@H](CC(C)C)NC1=O	56.6 to 66.6
